Experimental data from publication PMC3028369 (Diabetes, 2011).
Converted amounts (≈) assume the structure as drawn. Values belong to the compound of their own block, whether it stands above or below them.

Key:
[1] = test system: mouse aortic ECs; test: IL-6 and KC production in mouse aortic ECs; type: cell-based; conditions: for effect on IL-6 production in ECs (ELISA): 16 h, 10 nmol/L CPA, 100 nmol/L CGS21680, 10 nmol/L Cl-IBMECA
Outline: (§1)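 Mouse aortic endothelial cells were exposed to the nonselective agonist NECA over a time course. IL-6 and KC were read out as mRNA by quantitative RT-PCR and as secreted protein.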

[2] = test system: C57BL/6J and adenosine receptor knockout mice; test: NECA gavage before glucose tolerance test, fasting glucose and plasma IL-6; type: in vivo, mouse
Outline: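 Male 8-week C57BL/6J mice and congenic adenosine receptor knockouts (N = 5) received an oral bolus of vehicle or NECA (0.3 mg/kg) 35 min before an ip GTT (1.25 g/kg). Blood glucose was read by glucometer and AUC calculated. Fasting glucose was taken 35 min after gavage. Plasma IL-6 was measured 4 h after dosing.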

[3] = test system: mouse aortic ECs; test: IL-6 mRNA induction in mouse aortic ECs; type: cell-based
Outline: as §1

[4] = test system: mouse aortic ECs; test: Cyclic AMP accumulation in mouse aortic ECs; type: cell-based; conditions: ECs from C57BL/6 mice
[5] = Aqueous solubility; type: physicochemical
[6] = test system: KKA^Y mice; test: Hyperinsulinemic-euglycemic clamp in diabetic KKA^Y mice; type: in vivo, mouse; conditions: 20 mg/kg oral gavage four times at 12-h intervals
Outline: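 Insulin-resistant KKAY mice received test compound at 20 mg/kg by oral gavage four times at 12-h intervals. A jugular catheter was placed under anaesthesia 4–5 days earlier. Plasma [3H]glucose was sampled before, during and at the end. HGP was taken basally and under clamp. N = 7; two-tailed Student t test.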

[7] = test system: C57BL/6 mice; test: High-fat diet-induced elevated fasting blood glucose; type: in vivo, mouse; conditions: 10 mg/kg/day in high-fat diet for 10 weeks, 4-h fast
Outline: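 C57BL/6 mice ate a high-fat diet (55% of calories from fat) for 10 weeks, with or without test compound at 10 mg/kg/day. Blood glucose was measured after a 4-h fast, N = 5.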

[8] = Oral bioavailability in rats; type: in vivo, rat

SMILES: CCNC(=O)[C@H]1O[C@@H](n2cnc3c(N)ncnc32)[C@H](O)[C@@H]1O [NECA, 5′-N-ethylcarboxamidoadensoine]
IL-6 production (protein) in ECs ([1]; 1 μmol/L, time course): more sustained stimulation | production of the murine IL-8 homolog KC in ECs ([1]; 1 μmol/L, time course): stimulates the production | EC50 ([1]; read-out: EC50 to stimulate IL-6 production in ECs, ECs from C57BL/6 mice, 24 h): 140 nM | plasma IL-6 ([2]; C57BL/6J mice, 4 h after administration): increase in plasma IL-6 | fasting glucose levels ([2]; C57BL/6 mice, 35 min after gavage): significantly increased | glucose disposal during GTT ([2]; wild-type fasted mice, oral gavage 0.3 mg/kg 35 min before GTT): substantial delay in glucose disposal | IL-6 mRNA in ECs ([3]; 1 μmol/L, time course): transient increase | cyclic AMP in ECs ([4]; agonist alone): rapid increase in cyclic AMP

SMILES: CCNC(=O)[C@H]1O[C@@H](n2cnc3c(N)nc(NCCc4ccc(CCC(=O)O)cc4)nc32)[C@H](O)[C@@H]1O [CGS21680]
effect on IL-6 production in ECs (ELISA) [1]: without effect

SMILES: CNC(=O)[C@H]1O[C@@H](n2cnc3c(NCc4cccc(I)c4)nc(Cl)nc32)[C@H](O)[C@@H]1O [Cl-IB-MECA]
effect on IL-6 production in ECs (ELISA) [1]: without effect

SMILES: Nc1nc2c(cnn2CCc2ccc(S(=O)(=O)F)cc2)c2nc(-c3ccco3)nn12 [FSPTP]
effect on NECA-induced increase in cyclic AMP ([4]; 1 μmol/L ATL-692, 100 nmol/L FSPTP): not affected

SMILES: OC[C@H]1O[C@@H](n2cnc3c(NC4CCCC4)ncnc32)[C@H](O)[C@@H]1O [CPA]
effect on IL-6 production in ECs (ELISA) [1]: without effect

SMILES: CCCCCCOC(=O)[C@]1(O)C[C@@H]2O[C@@]1(C)n1c3ccccc3c3c4c(c5c6ccccc6n2c5c31)C(=O)NC4 [KT5720]
inhibition of IL-6 mRNA induction by NECA ([3]; ECs, inhibitor at 1 μmol/L): significantly inhibited

aqueous solubility [5]: 30 µg/mL (≈ 65.3 µM) | oral bioavailability [8]: 73%
SMILES: CCCn1c(=O)n(C2CC2)c(=O)c2[nH]c(-c3ccc(N(CC)C(=O)c4cccnc4)nc3)nc21 [ATL-801]
basal HGP rate [6]: markedly reduced | clamp HGP rate (insulin-stimulated state) [6]: markedly reduced | increase in hepatic insulin action (insulin-mediated percent suppression of basal HGP) [6]: 30% | diet-induced elevated fasting blood glucose [7]: significantly reduced
